In ChEMBL document CHEMBL4251683, “Improved Dose-Response Relationship of (+)-Discodermolide-Taxol Hybrid Congeners” (2018):
One block for each molecule: values may come before it. Calls of active or inactive are those of the source. The calls are words filed in the database; no cut-off is given here.

How the values were obtained:
[1] = tested on: MDA-MB-157; assay: Antiproliferative activity against human MDA-MB-157 cells after 3 to 7 days by SRB assay; assay type: functional, cell-based
Summary of the method: (§1)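 Sulforhodamine B total-protein read-out on adherent cells maintained in RPMI with 10% FBS. Seeding was 900–4000 cells per well depending on line, with 24 h allowed for attachment. Six replicate wells per concentration, exposure for three cell doublings (3 to 7 days); DMSO final below 0.01%. Logistic sigmoidal fit by nonlinear least squares gave EC50, EMax and AUC; experiments repeated at least three times.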

[2] = tested on: HEY; assay: Induction of senescence in human HEY cells at EC80 concentration after 3 to 6 days by DAPI staining based flow cytometry; assay type: functional
Summary of the method: (§2)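 Compounds given at approximately EC80 (taken from the cell's own dose-response data) for 3 to 6 days depending on line. Floating and trypsinized adherent cells were pooled, washed 3–5 times in warm PBS, and stained with DAPI (1/10,000) in PBS with 4% FBS on ice. Flow cytometry counted 10 000 cells per gate: dead = DAPI+, senescent = SSC+ DAPI−. Duplicate experiments, mean ± SEM.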

[3] = tested on: MCF7; assay: Antiproliferative activity against human MCF7 cells after 3 to 7 days by SRB assay; assay type: functional, cell-based; summary of the method: as §1
[4] = tested on: HCC1143; assay: Antiproliferative activity against human HCC1143 cells after 3 to 7 days by SRB assay; assay type: functional, cell-based; summary of the method: as §1
[5] = species on record: Bos taurus; assay: Induction of bovine brain tubulin alpha polymerization assessed as alpha tubulin expression by measuring pellet/supernatant and pellet fraction level at 3 uM after 1 hr by immunoblot method (reference value: 10.4%)
Summary of the method: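 Purified bovine brain tubulin incubated 30 min at 37 °C with 3 μM compound in MEM–glycerol buffer, 2 mM GTP, pH 6.9. Spun at 120000g, 37 °C, 1 h. Supernatant and SDS-solubilized pellet run on SDS-PAGE, α-tubulin quantified by Western blot, % polymerized calculated as P/(S + P).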

[6] = tested on: A549; assay: Antiproliferative activity against human A549 cells after 3 to 7 days by SRB assay; assay type: functional, cell-based; summary of the method: as §1
[7] = tested on: BT-20; assay: Antiproliferative activity against human BT20 cells after 3 to 7 days by SRB assay; assay type: functional, cell-based; summary of the method: as §1
[8] = tested on: HEY; assay: Antiproliferative activity against human HEY cells after 3 to 7 days by SRB assay; assay type: functional, cell-based; summary of the method: as §1
[9] = tested on: Hs-578T; assay: Induction of senescence in human Hs578T cells at EC80 concentration after 3 to 6 days by DAPI staining based flow cytometry; assay type: functional; summary of the method: as §2
[10] = tested on: BT-549; assay: Antiproliferative activity against human BT549 cells after 3 to 7 days by SRB assay; assay type: functional, cell-based; summary of the method: as §1
[11] = tested on: Hs-578T; assay: Antiproliferative activity against human Hs578T cells after 3 to 7 days by SRB assay; assay type: functional, cell-based; summary of the method: as §1
[12] = tested on: MDA-MB-468; assay: Antiproliferative activity against human MDA-MB-468 cells after 3 to 7 days by SRB assay; assay type: functional, cell-based; summary of the method: as §1
[13] = tested on: Hs-578T; assay: Induction of senescence in human Hs578T cells assessed as increase in IL-8 mRNA expression level at 100 nM after 10 days by qRT-PCR analysis; assay type: functional, cell-based
Summary of the method: (§3)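 HS578T exposed to 100 nM doxorubicin for 10 days, then sorted for SSC+ DAPI− cells. Sorted and unsorted populations assayed by qRT-PCR for SASP transcripts. Expression was normalised to cyclophilin B, and groups compared by unpaired t test.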

[14] = tested on: Hs-578T; assay: Induction of senescence in human Hs578T cells assessed as increase in cell population with high side scatter at 100 nM after 10 days by DAPI staining based flow cytometry; assay type: functional
Summary of the method: (§4)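 HS578T treated with 100 nM doxorubicin for 10 days, then stained with DAPI for live-cell flow cytometry. Forward scatter (volume) and side scatter (granularity) recorded. Dead cells were DAPI+; senescent cells were high FSC and SSC with low DAPI uptake; mitotic catastrophe was FSC increase only.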

[15] = tested on: Hs-578T; assay: Induction of mitotic catastrophe in human Hs578T cells assessed as increase in cell population with high forward scatter at 100 nM after 10 days by DAPI staining based flow cytometry; assay type: functional; summary of the method: as §4
[16] = tested on: Hs-578T; assay: Induction of senescence in human Hs578T cells assessed as increase in CXCL1 mRNA expression level at 100 nM after 10 days by qRT-PCR analysis; assay type: functional, cell-based; summary of the method: as §3
[17] = tested on: Hs-578T; assay: Induction of senescence in human Hs578T cells assessed as increase in cell population with high forward scatter at 100 nM after 10 days by DAPI staining based flow cytometry; assay type: functional; summary of the method: as §4
[18] = tested on: Hs-578T; assay: Induction of senescence in human Hs578T cells assessed as increase in IL-6 mRNA expression level at 100 nM after 10 days by qRT-PCR analysis; assay type: functional, cell-based; summary of the method: as §3
[19] = tested on: Hs-578T; assay: Induction of senescence in human Hs578T cells assessed as increase in dead cells at 100 nM after 10 days by DAPI staining based flow cytometry; assay type: functional, cell-based; summary of the method: as §4
[20] = tested on: MDA-MB-468; assay: Induction of senescence in human MDA-MB-468 cells assessed as increase in PAI1 mRNA expression level at EC80 concentration after 6 days by qRT-PCR analysis; assay type: functional, cell-based
Summary of the method: (§5)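 Cells treated 6 days at EC80 doses (derived from dose-response data) and analysed for SASP transcripts by qRT-PCR. Expression was normalised to cyclophilin B and expressed relative to vehicle-treated asynchronous cells. Bars are mean ± SEM (n = 2).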

[21] = tested on: MDA-MB-468; assay: Induction of senescence in human MDA-MB-468 cells assessed as increase in IL-8 mRNA expression level at EC80 concentration after 6 days by qRT-PCR analysis; assay type: functional, cell-based; summary of the method: as §5
[22] = tested on: Hs-578T; assay: Induction of cell death in human Hs578T cells at EC80 concentration after 3 to 6 days by DAPI staining based flow cytometry; assay type: functional; summary of the method: as §2
[23] = tested on: MDA-MB-468; assay: Induction of senescence in human MDA-MB-468 cells assessed as increase in CXCL1 mRNA expression level at EC80 concentration after 6 days by qRT-PCR analysis; assay type: functional, cell-based; summary of the method: as §5
[24] = tested on: MDA-MB-468; assay: Induction of cell death in human MDA-MB-468 cells at EC80 concentration after 3 to 6 days by DAPI staining based flow cytometry; assay type: functional; summary of the method: as §2
[25] = tested on: MDA-MB-468; assay: Induction of senescence in human MDA-MB-468 cells at EC80 concentration after 3 to 6 days by DAPI staining based flow cytometry; assay type: functional; summary of the method: as §2
[26] = tested on: HEY; assay: Induction of senescence in human HEY cells assessed as increase in IL-8 mRNA expression level at EC80 concentration after 6 days by qRT-PCR analysis; assay type: functional, cell-based; summary of the method: as §5
[27] = tested on: BT-549; assay: Induction of senescence in human BT549 cells at EC80 concentration after 3 to 6 days by DAPI staining based flow cytometry; assay type: functional; summary of the method: as §2
[28] = tested on: HEY; assay: Induction of senescence in human HEY cells assessed as increase in PAI1 mRNA expression level at EC80 concentration after 6 days by qRT-PCR analysis; assay type: functional, cell-based; summary of the method: as §5
[29] = tested on: BT-549; assay: Induction of cell death in human BT549 cells at EC80 concentration after 3 to 6 days by DAPI staining based flow cytometry; assay type: functional; summary of the method: as §2
[30] = tested on: HEY; assay: Induction of senescence in human HEY cells assessed as increase in CXCL1 mRNA expression level at EC80 concentration after 6 days by qRT-PCR analysis; assay type: functional, cell-based; summary of the method: as §5

- Activity [5]: 15.8%
Structure (SMILES): CC(=O)O[C@H]1C(=O)[C@@]2(C)[C@H]([C@H](OC(=O)c3ccccc3)[C@]3(O)C[C@H](OC(=O)[C@H](O)[C@@H](NC(=O)c4ccccc4)c4ccccc4)C(C)=C1C3(C)C)[C@]1(OC(C)=O)CO[C@@H]1C[C@@H]2O [PACLITAXEL]
- Activity [1]: Active
- Activity [2]: 10 - 15%
- Activity [3]: Active
- Activity [4]: Active
- Activity [6]: Active
- Activity [7]: Active
- Activity [8]: Active
- Activity [9]: 15 - 18%
- Activity [10]: Active
- Activity [11]: Active
- Activity [12]: Active

Structure (SMILES): COc1cccc2c1C(=O)c1c(O)c3c(c(O)c1C2=O)C[C@@](O)(C(=O)CO)C[C@@H]3O[C@H]1C[C@H](N)[C@H](O)[C@H](C)O1
- Activity [13]: Active
- Activity [14]: Active
- Activity [15]: Active
- Activity [16]: Active
- Activity [17]: Active
- Activity [18]: Active
- Activity [19]: Active

Structure (SMILES): C=C/C=C\[C@H](C)[C@H](OC(N)=O)[C@@H](C)[C@H](O)[C@@H](C)C/C(C)=C\[C@H](C)[C@@H](O)[C@@H](C)/C=C\[C@@H](O)C[C@@H]1OC(=O)[C@H](C)[C@@H](O)[C@H]1C [DISERMOLIDE]
- Activity [1]: Active
- Activity [2]: 10 - 15%
- Activity [3]: Active
- Activity [4]: Active
- Activity [5]: 59.3%
- Activity [6]: Active
- Activity [7]: Active
- Activity [8]: Active
- Activity [20]: Active
- Activity [21]: Active
- Activity [9]: 15 - 18%
- Activity [10]: Active
- Activity [11]: Active
- Activity [22]: inactive
- Activity [12]: Active
- Activity [23]: Active

- Activity [5]: 64.2%
Structure (SMILES): C=C/C=C\[C@H](C)[C@H](OC(=O)NCCCNC(=O)c1ccc(N=[N+]=[N-])cc1)[C@@H](C)[C@H](O)[C@@H](C)C/C(C)=C\[C@H](C)[C@@H](O)[C@@H](C)/C=C\[C@@H](O)C[C@@H]1OC(=O)[C@H](C)[C@@H](O)[C@H]1C
- Activity [24]: Active
- Activity [1]: Active
- Activity [25]: <10%
- Activity [2]: 10 - 15%
- Activity [3]: Active
- Activity [4]: Active
- Activity [6]: Active
- Activity [7]: Active
- Activity [26]: Active
- Activity [8]: Active
- Activity [20]: Active
- Activity [21]: Active
- Activity [9]: 15 - 18%
- Activity [10]: Active
- Activity [27]: <10%
- Activity [28]: Active
- Activity [29]: Active
- Activity [11]: Active
- Activity [22]: inactive
- Activity [12]: Active
- Activity [23]: Active
- Activity [30]: Active
